Tests used:
[1] = target: bovine serum albumin (BSA) (Bos taurus, UniProt P02769); assay: Reaction of DNIC-1 with bovine serum albumin; type: binding; conditions: PBS pH 7.4, 37 °C, EPR
[2] = NO release, Nitrate/Nitrite Colorimetric Assay; type: physicochemical; conditions: degradation of BSA-bound DNIC, PBS pH 7.4
Procedure, shortened: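 25 μM test compound was left to degrade under air for 2 d in 50 mM phosphate pH 7.4, SIF or SGFsp, or with BSA in PBS pH 7.4. For nitrate/nitrite, 10 μL sample was diluted in kit buffer with enzyme cofactor and nitrate reductase for 1 h at room temperature. NO equivalents were calculated from 0–35 μM nitrite/nitrate standard curves.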

[3] = Effect of BSA or L-cysteine on degradation of DNIC-1 in PBS; type: physicochemical
Procedure, shortened: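 UV-vis stability: 25 μM test compound with 10 mg/mL BSA in PBS pH 7.4 at 37 °C under air. […] The same design was used with 150 μM L-cysteine instead of BSA, and with BSA under anaerobic conditions. Three independent experiments.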

[4] = type: in vivo, C57BL/6JNarl mice; conditions: mice, oral gavage 13.25 mg/kg

Chain of bovine serum albumin (BSA) (P02769 25-607): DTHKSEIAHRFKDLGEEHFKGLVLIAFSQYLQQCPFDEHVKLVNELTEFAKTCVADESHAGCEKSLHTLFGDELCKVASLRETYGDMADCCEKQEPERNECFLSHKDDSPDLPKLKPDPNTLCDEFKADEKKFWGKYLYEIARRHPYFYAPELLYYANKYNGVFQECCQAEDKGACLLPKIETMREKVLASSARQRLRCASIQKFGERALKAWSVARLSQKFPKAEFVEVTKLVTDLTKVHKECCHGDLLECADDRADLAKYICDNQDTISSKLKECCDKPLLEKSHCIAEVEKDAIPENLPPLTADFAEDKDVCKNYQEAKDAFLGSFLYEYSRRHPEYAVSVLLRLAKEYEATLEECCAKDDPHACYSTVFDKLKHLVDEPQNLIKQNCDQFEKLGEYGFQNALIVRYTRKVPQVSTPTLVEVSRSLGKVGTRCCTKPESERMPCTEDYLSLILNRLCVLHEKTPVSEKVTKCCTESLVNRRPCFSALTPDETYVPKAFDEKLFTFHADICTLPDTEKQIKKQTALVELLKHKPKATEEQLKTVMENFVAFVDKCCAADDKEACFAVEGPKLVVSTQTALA

Row | Substance | reaction time to plateau of BSA-bound DNIC formation [1] | released nitric oxide [2] | half-life of BSA-bound DNIC (UV-vis decay at 384 and 565 nm) ([3]; 25 μM DNIC-1 + 10 mg/mL BSA, PBS pH 7.4, aerobic, 37 °C) | half-life of BSA-bound DNIC (decay of EPR signal) ([3]; 25 μM DNIC-1 + 50 mg/mL BSA, PBS pH 7.4, aerobic, 37 °C, EPR) | stability under anaerobic condition ([3]; 10 mg/mL BSA, PBS pH 7.4, 37 °C, 24 h, anaerobic) | half-life in the small intestine [4]
1 | [(NO)2Fe(SR)(BSA)] (R = CH2CH2OH) [BSA-bound DNIC] | 15 min | ~1.4 equiv | 3.5 ± 0.3 h | 3.5 ± 0.2 h | No change of the UV–vis spectra | 
2 | [(NO)2Fe(SR)(mucin)] (R = CH2CH2OH) [mucin-bound DNIC] |  |  |  |  |  | 3.0 ± 0.6 h
